Measurements published in ChEMBL document CHEMBL1135711, “Evaluation of the Dmt-Tic pharmacophore: conversion of a potent delta-opioid receptor antagonist into a potent delta agonist and ligands with mixed properties” (J Med Chem, 2002).
Square brackets hold non-standard residues; d marks the D form. Peptide text beside a SMILES is read from it. * marks the point of attachment. ξ: configuration not given here. Dmt = Cc1cc(O)cc(C)c1C[C@H](N)C(=O)O; Tic = O=C(O)[C@@H]1Cc2ccccc2CN1; ξTic = O=C(O)C1Cc2ccccc2CN1; NHBn = c1ccc(CN*)cc1; NHPh = c1ccc(N*)cc1

Key:
[1] = organism: Mus musculus; experiment: Delta or Mu antagonist activity tested in mouse vas deferens (MVD) along with, naloxone; settings: read-out: pA2 (converted)
[2] = biological target: Delta-type opioid receptor (Mus musculus) (UniProt P32300); experiment: Molar concentration required to double the agonist concentration to achieve the original response in mouse vas deferens (MVD); format: functional, tissue-based
[3] = organism: Mus musculus; experiment: Delta or Mu antagonist activity tested in mouse vas deferens (MVD) along with N,N-dimethyl-Dmt-Tic-OH; settings: read-out: pA2 (converted)
[4] = biological target: T1, Delta-type opioid receptor (Mus musculus, UniProt P32300); experiment: Negative logarithm of the molar concentration required to double the agonist concentration to achieve the original response in mouse vas deferens (MVD); format: functional, tissue-based; settings: read-out: pA2 (converted)
[5] = biological target: Mu-type opioid receptor (Rattus norvegicus, UniProt P33535); experiment: Binding affinity for rat brain P2 synaptosome Opioid receptor mu 1; format: tissue-based
Method in brief: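 Equilibrium competition binding on rat brain P2 synaptosomes with [3H]DAGO for µ sites, in 50 mM HEPES pH 7.5 with MgCl2, protease inhibitors and glycerol. 120 min at 23-24 °C, GF/C filtration, ice-cold Tris/BSA washes. Nonspecific binding defined by 2 µM DAGO. 5-8 graded doses over 2-3 log units.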

[6] = biological target: Delta-type opioid receptor (Rattus norvegicus, UniProt P33533); experiment: Binding affinity at Opioid receptor delta 1 using rat brain receptor (P2 synaptosome) assay; format: tissue-based
Method in brief: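 Competition binding at equilibrium on rat brain P2 synaptosomes with [3H]DPDPE for δ sites, in 50 mM HEPES pH 7.5 with MgCl2, protease inhibitors and glycerol. Incubation 120 min at 23-24 °C, then GF/C filtration and ice-cold Tris/BSA washes. Nonspecific binding defined by 2 µM DPDPE. 5-8 graded doses over 2-3 log units.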

[7] = biological target: T2, Mu-type opioid receptor (Cavia porcellus, UniProt P97266); experiment: Negative logarithm of the molar concentration of an agonist to produce 50% of the maximum effect in guinea pig ileum (mu receptor) determined; format: functional, tissue-based
[8] = biological target: T2, Mu-type opioid receptor; experiment: Negative logarithm of the molar concentration of an agonist to produce 50% of the maximum effect in guinea pig ileum (mu receptor) determined by Salvadori et al.; format: functional, tissue-based
[9] = biological target: Mu-type opioid receptor (Mus musculus, UniProt P42866); experiment: Opioid receptor delta 1 or Opioid receptor mu 1 antagonist activity tested in mouse vas deferens (MVD) along with N,N-dimethyl-Dmt-Tic-OH; format: functional, tissue-based; settings: read-out: pA2 (converted)
[10] = biological target: T1, Delta-type opioid receptor; experiment: Opioid receptor delta 1 or Opioid receptor mu 1 antagonist activity tested in mouse vas deferens (MVD) along with, naloxone; format: functional, tissue-based; settings: read-out: pA2 (converted)

Mu-type opioid receptor (Rattus norvegicus, UniProt P33535), sequence (P33535 whole entry): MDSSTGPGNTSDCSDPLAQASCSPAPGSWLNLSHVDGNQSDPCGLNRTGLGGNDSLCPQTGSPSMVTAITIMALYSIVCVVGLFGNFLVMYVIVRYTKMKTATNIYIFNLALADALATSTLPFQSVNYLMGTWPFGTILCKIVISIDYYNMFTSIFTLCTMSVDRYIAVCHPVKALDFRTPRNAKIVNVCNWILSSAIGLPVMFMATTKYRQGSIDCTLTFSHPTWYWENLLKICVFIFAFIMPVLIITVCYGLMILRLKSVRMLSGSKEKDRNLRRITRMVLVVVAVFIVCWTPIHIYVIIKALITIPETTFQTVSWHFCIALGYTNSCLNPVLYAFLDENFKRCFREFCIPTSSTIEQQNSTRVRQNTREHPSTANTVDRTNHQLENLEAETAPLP
Delta-type opioid receptor (Mus musculus), sequence (P32300 whole entry): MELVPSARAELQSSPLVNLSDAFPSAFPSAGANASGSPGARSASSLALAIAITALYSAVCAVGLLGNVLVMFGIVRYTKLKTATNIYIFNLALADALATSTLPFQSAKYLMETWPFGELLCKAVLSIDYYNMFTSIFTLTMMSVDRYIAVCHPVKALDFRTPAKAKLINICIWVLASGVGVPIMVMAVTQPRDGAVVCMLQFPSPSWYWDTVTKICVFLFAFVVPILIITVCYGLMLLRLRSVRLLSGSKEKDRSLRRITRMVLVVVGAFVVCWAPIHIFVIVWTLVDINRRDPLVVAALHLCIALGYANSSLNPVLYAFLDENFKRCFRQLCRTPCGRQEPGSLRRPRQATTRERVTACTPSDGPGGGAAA
T1 sequence (P32300 whole entry): as above
T2 sequence (P97266 whole entry): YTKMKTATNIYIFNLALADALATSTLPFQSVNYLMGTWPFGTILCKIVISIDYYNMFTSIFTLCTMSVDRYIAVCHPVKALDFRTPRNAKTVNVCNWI
Delta-type opioid receptor (Rattus norvegicus, UniProt P33533), sequence (P33533 whole entry): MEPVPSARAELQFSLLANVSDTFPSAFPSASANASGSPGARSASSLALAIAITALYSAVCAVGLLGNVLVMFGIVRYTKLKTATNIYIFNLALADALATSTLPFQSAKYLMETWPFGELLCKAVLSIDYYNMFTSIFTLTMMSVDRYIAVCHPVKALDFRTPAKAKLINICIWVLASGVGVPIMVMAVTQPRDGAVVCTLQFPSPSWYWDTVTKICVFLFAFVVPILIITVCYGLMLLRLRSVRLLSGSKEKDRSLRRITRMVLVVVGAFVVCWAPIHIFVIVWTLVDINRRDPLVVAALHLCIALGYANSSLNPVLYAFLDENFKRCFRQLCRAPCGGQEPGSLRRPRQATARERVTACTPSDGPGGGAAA
Mu-type opioid receptor (Mus musculus, UniProt P42866), sequence (P42866 whole entry): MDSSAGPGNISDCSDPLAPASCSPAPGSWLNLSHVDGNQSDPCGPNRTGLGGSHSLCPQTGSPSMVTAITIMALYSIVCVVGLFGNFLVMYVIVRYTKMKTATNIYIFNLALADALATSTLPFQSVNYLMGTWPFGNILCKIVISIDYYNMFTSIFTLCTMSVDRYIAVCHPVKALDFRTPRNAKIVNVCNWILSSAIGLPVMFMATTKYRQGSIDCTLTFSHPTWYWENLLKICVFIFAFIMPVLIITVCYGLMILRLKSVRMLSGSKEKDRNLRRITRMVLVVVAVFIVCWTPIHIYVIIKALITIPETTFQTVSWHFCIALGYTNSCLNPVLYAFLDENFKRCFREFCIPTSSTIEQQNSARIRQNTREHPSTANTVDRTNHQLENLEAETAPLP

In the case of `CC(C)[C@H](NC(=O)[C@H](CC(=O)O)NC(=O)[C@H](Cc1ccccc1)NC(=O)[C@@H](C)NC(=O)[C@@H](N)Cc1ccc(O)cc1)C(=O)N[C@H](C(=O)NCC(N)=O)C(C)C` [DELTORPHIN C], the Kb [1] is reported as 31.6 nM.

`Cc1cc(O)cc(C)c1C[C@H](N)C(=O)N1Cc2ccccc2C[C@H]1C(=O)O` (H-[Dmt]-[Tic]-OH) gave an Activity [2] of -8.2.

`Cc1cc(O)cc(C)c1C[C@H](N)C(=O)N1Cc2ccccc2C[C@H]1C(=O)NCc1nc2ccccc2[nH]1` was tested, and the Kb [1] was 35.5 nM and the Kb [3] was 0.2 nM.

With `Cc1cc(O)cc(C)c1C[C@H](N)C(=O)N1Cc2ccccc2C[C@H]1c1nc2ccccc2[nH]1` the Kb [4] was 12.6 nM, the Ki [5] was 7.22 nM and the Ki [6] was 0.13 nM.

`Cc1cc(O)cc(C)c1C[C@H](N)C(=O)N1Cc2ccccc2CC1C(N)=O` (stereo partly specified) (H-[Dmt]-[ξTic]-NH2) showed an Activity [2] of -7.2.

In the case of `Cc1cc(O)cc(C)c1C[C@H](N)C(=O)N1Cc2ccccc2C[C@H]1C(=O)N[C@@H](C)C(N)=O` (H-[Dmt]-[Tic]-Ala-NH2), the Kb [4] is reported as 10 nM.

`C[C@@H](NC(=O)[C@@H](N)Cc1ccc(O)cc1)C(=O)N[C@@H](Cc1ccccc1)C(=O)NCC(=O)N[C@@H](Cc1ccc(O)cc1)C(=O)N1CCC[C@H]1C(=O)N[C@@H](CO)C(N)=O` [DERMORPHIN] gave an EC50 [7] of 0.708 nM.

Compound `Cc1cc(O)cc(C)c1C[C@H](N)C(=O)N1Cc2ccccc2C[C@H]1C(=O)NCC(=O)NCc1ccccc1` (H-[Dmt]-[Tic]-Gly-NHBn) has an EC50 [8] of 2.69 nM, a Ki [5] of 0.16 nM and a Ki [6] of 0.031 nM.

`Cc1cc(O)cc(C)c1C[C@H](N)C(=O)N1Cc2ccccc2CC1CO` (stereo partly specified) gave an Activity [2] of -7, a Ki [5] of 151 nM and a Ki [6] of 0.44 nM.

In the case of `Cc1cc(O)cc(C)c1C[C@H](N)C(=O)N1Cc2ccccc2C[C@H]1C(=O)NCC(=O)Nc1ccccc1` (H-[Dmt]-[Tic]-Gly-NHPh), the Kb [9] is reported as 0.912 nM and the Kb [10] is reported as 33.9 nM.

`Cc1cc(O)cc(C)c1C[C@H](N)C(=O)N1Cc2ccccc2C[C@H]1C(=O)NCCc1nc2ccccc2[nH]1` showed an EC50 [8] of 107 nM, a Ki [5] of 5.49 nM and a Ki [6] of 0.067 nM.
